NALP1 yeast inh = inhibitors of NALP1 inflammasome in yeast; 280,000 tested, 0.61% active; S. cerevisiae NALP1/ASC/caspase-1 growth, X-gal OD620, 72 h; inhibition, % at 10 µM; in the data active means inhibition mostly above about 24%, no sharp cut-off; inactive means mostly below about 32%
NALP3 yeast inh = NALP3 inhibition in yeast; Yeast reconstituted NLRP3/ASC/caspase-1, beta-gal luminescence, 24 h; inhibition, % at 10 µM; 330,000 tested, 0.39% active;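 active means inhibition of 50% or more; inactive means inhibition below 50%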;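 further: plate controls were induced DMSO wells for no effect and uninduced yeast grown without galactose for full effect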
UCH37 DUB inh = blocks the human deubiquitinase UCH37; Q9Y5K5; purified proteasome/UCH37, Ub-AMC cleavage fluorescence; inhibition, % (no concentration beside the values); 330,000 tested, 0.33% active;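 active means mean inhibition over replicate wells above about 20%, limit read from the data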;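 further: 0% = compound-free wells with enzyme and 100% = wells lacking proteasome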
Target sequence (Q9Y5K5 whole entry, looked up): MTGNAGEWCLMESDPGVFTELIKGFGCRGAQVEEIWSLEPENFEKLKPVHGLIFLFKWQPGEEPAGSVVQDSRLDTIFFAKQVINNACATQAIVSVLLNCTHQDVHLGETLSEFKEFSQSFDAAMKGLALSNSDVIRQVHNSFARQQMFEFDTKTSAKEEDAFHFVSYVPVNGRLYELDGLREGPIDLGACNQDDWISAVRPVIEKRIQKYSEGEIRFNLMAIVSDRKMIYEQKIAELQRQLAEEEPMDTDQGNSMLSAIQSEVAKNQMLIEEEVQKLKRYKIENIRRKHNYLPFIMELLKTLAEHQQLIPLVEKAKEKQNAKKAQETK
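Material: Human UCH37 enzyme supplied as purified proteasome complex | Schedule: 30 min compound-proteasome preincubation then 25 min substrate reaction, room temperature | Detection: AMC fluorescence from Ub-AMC cleavage, excitation 355 nm, emission 460 nm | Benchmarks: Wells without proteasome as full block, compound-free enzyme plus substrate as uninhibited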
Calb FLC = affects C. albicans growth with fluconazole | C. albicans CaCi-2 + fluconazole, Alamar Blue growth, 48 h | growth inhibition, % (concentration not given with the values) | 300,000 tested, 0.57% active;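 active means growth inhibition above about 58% in most replicates, limit read from the data, passing the limit was not always enough; inconclusive means exactly half the replicates above a set limit; inactive means most replicates below a set limit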;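 further: all wells also contain fluconazole at 8 µg/ml as a sub-toxic cotreatment; 0% = median of DMSO wells and 100% = median of geldanamycin control wells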
ALR inh = human ALR oxidase inhibition via reduced H2O2 | P55789 | purified ALR, DTT oxidation, H2O2 HRP-luminol luminescence | inhibition, % (test concentration not listed) | 290,000 tested, 3.8% active;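 active means mean replicate inhibition above about 79%, with every replicate also reaching it, limit read from the data; inconclusive means only one of the two criteria met; inactive means mean below limit and not every replicate reaching it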
ATG4B inh = blocks human ATG4B protease cleavage of LC3 substrate; Q9Y4P1; 340,000 tested, 0.51% active; ATG4B cleavage of LC3-PLA2, NBD-HPC fluorescence, 1 h; inhibition, % at 8.33 µM; AID 504462; in the data active means inhibition above about 40%
Target sequence (Q9Y4P1 whole entry, looked up): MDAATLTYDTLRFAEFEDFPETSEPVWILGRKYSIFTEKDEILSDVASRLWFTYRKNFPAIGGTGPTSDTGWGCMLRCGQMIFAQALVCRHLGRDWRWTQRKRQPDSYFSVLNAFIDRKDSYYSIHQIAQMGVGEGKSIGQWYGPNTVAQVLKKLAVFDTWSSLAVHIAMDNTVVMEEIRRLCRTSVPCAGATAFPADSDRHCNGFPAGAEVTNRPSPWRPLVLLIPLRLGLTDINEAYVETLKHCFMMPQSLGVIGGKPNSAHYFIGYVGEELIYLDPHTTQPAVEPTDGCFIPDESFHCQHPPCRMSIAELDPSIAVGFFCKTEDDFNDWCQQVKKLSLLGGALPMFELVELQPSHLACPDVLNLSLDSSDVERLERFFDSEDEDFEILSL
Numbers without * were called inactive; ? = inconclusive; · = no result shown. Shown are actives, neighbours in structure and some others; about 4.8% of the full set was active somewhere.

SMILES	NALP1 yeast inh	NALP3 yeast inh	UCH37 DUB inh	Calb FLC	ALR inh	ATG4B inh
CN(C)c1ccc(NC(=O)CN2CCc3ccccc3C2)cc1	30.5	32.9	2.2	-8.5	99.4*	-2.7
COc1ccccc1CNC(=O)COc1cccnc1[N+](=O)[O-]	6.1	21.8	1.4	0.4	-10.7	-10.9
O=C(NCc1n[nH]c(=S)n1-c1cccc(Cl)c1)c1ccc(S(=O)(=O)N2CCCC2)cc1	0.0	11.2	3.5	-32.8	93.7*	-2.5
CC(=NNC(=O)c1cc(Br)ccc1O)c1ccccn1	·	·	4.6	·	·	·
O=C1C(=O)N(Cc2ccccc2)C(=O)N1CCN1C(=O)c2ccccc2C1=O	2.4	12.8	0.0	-3.9	·	-5.6
O=C(O)/C(CC(=O)c1ccc(Cl)cc1)=N/Nc1ccc([N+](=O)[O-])cc1[N+](=O)[O-]	-4.4	24.6	·	-5.2	97.5*	29.2
S=c1[nH]nc(C2CCCCC2)n1N=Cc1ccccc1Br	·	·	2.8	·	·	·
COc1ccccc1C=Nn1cnnc1	·	·	-9.1	·	·	·
Cc1onc(C(=O)Nc2sc3c(c2C#N)CCCC3)c1[N+](=O)[O-]	10.1	8.4	10.2	82.0*	89.7*	-14.2
CCC(=NNC(=O)c1nnn(-c2nonc2N)c1-c1cccs1)c1ccccc1	·	·	1.8	·	·	·
Oc1cccc(Nc2ccccc2)c1	·	23.4	-0.9	·	99.0*	1.3
O=C(NNC(=S)NC(=O)c1ccco1)c1ccc(F)cc1	0.6	-3.0	·	-6.8	97.4*	-2.6
Cc1noc(C)c1C(=O)N1CCN(c2ccccc2O)CC1	·	15.5	2.2	·	98.8*	-2.5
CCOc1ccc(CCNC(=O)CSCc2ccc(C)cc2)cc1OCC	24.7	13.5	-1.4	8.5	-1.1	3.0
O=c1c2ccccc2nc2c3ccccc3c(NCc3ccco3)nn12	19.0	0.3	·	-1.1	90.8*	-8.9
COc1ccccc1/C=C/C=Nn1c(-c2cc(-c3ccccc3)n[nH]2)n[nH]c1=S	·	·	3.4	·	·	·
O=c1oc2ccccc2cc1-c1ccc(O)cc1O	13.4	0.1	-12.2	-2.0	98.7*	-2.5
CC1CCCC(NC(=O)COC(=O)Cc2ccc(Br)cc2)C1C (configuration not stated)	17.7*	-22.1	3.0	-9.3	-9.8	6.0
CCCC(=O)Nc1sc2c(c1C#N)CCCC2	9.1	4.2	0.4	36.1	-6.7	-0.1
CCN(CC)c1ccc(NC(=O)COc2ccc(-n3cnnn3)cc2)cc1	·	17.6	1.0	·	98.8*	-1.9
O=C(O)c1ccc(NN=Cc2c[nH]c3ccccc23)cc1	·	·	-14.0	·	·	·
CCC1Nc2ncnc(N3CCCCC3)c2N(Cc2ccc(Cl)cc2)C1=O (configuration not stated)	·	15.5	3.6	·	3.8	-1.3
N#CCC(=O)NN=Cc1ccc(Cl)cc1	·	·	4.2	·	·	·
CN1C(=O)CC(N2CCN(c3ccc(Cl)cc3)CC2)C1=O (configuration not stated)	9.5	-7.4	0.8	-2.2	98.0*	-14.0
O=C(CCC1CCCCC1)Nc1ccccc1O	-9.6	22.7	2.4	-26.5	91.1*	8.0
SMILES	NALP1 yeast inh	NALP3 yeast inh	UCH37 DUB inh	Calb FLC	ALR inh	ATG4B inh
COC(=O)c1cc(NCc2ccccc2F)ccc1N1CCOCC1	0.0	9.3	-22.3	4.9	99.0*	10.1
C#CCNC(=O)C1=C[C@H](c2ccc(Br)cc2)[C@@H](CCCO)[C@H](OCC)O1	2.4	13.3	0.3	15.1	0.9	-3.9
CCN(CC)c1ccc(NC(=O)c2cccc(F)c2)c(C)c1	1.7	14.5	3.6	-2.5	98.5*	0.9
Cc1ccc(NC(=O)CC(=O)Nc2ccc(C)c(C)c2)cc1C	8.8	26.2	·	-3.2	2.8	7.5
Nc1ccc(C(=O)C(=O)c2ccc(N)cc2)cc1	22.6	-9.6	·	-1.5	-19.0	1.8
NC(=O)c1ccc(-n2c(CCC(=O)O)ccc2-c2cccs2)cc1	2.8	19.6	1.2	-3.3	84.0*	-3.6
O=C(NNC(=O)c1cc(F)c(F)cc1Cl)c1ccc(NS(=O)(=O)c2cccs2)cc1	·	8.4	2.3	·	1.0	-5.2
Cc1c(C)c(C)c(C(=O)CCc2cccc(NC(=O)CCC(=O)O)c2)c(C)c1C	13.4	15.1	1.5	6.9	95.5*	20.5
Clc1ccc(SCc2cn3ccsc3n2)cc1	-5.3	27.2	2.8	-5.0	31.8	0.4
Cc1c(O)c(CN(C)C)cc2c1oc(=O)c1ccccc12	3.1	9.9	2.9	0.3	96.6*	-0.3
CC(=NNC(=O)c1cccc(S(=O)(=O)N2CCCCC2)c1)c1ccc(C)o1	·	·	3.6	·	·	·
CCOC(=O)C1(CCc2ccccc2)CCN(C(=O)c2ccoc2)CC1	-1.9	13.9	-0.4	?	1.3	8.4
COc1ccc(-c2nc(CS(=O)CC(=O)NC(C)CCc3ccccc3)c(C)o2)cc1OC (configuration not stated)	17.2	-12.7	3.5	3.4	99.3*	-2.5
COc1ccc2[nH]cc(/C=N/NS(=O)(=O)c3ccc(C)cc3)c2c1	·	4.0	·	7.3	·	-12.3
CCC(c1nnc(SCC(=O)Nc2nnc(-c3ccccc3)o2)o1)N(C)C (configuration not stated)	3.2	15.9	1.2	0.4	16.3	-10.0
Cc1ccc(-c2ccc(CCC(=O)O)n2-c2ccc(C(=O)O)cc2)cc1	15.8	10.4	·	-2.4	97.0*	9.0
COc1ccccc1/C=C/C=Nn1c(-c2ccccn2)n[nH]c1=S	·	·	9.1	·	·	·
COc1ccc(C=NNC(=O)c2ccc(Cn3cc([N+](=O)[O-])cn3)o2)cc1O	·	·	12.9	·	·	·
Cn1cccc1CC(=O)NNC(=S)NC(=O)c1ccc(F)cc1	3.8	5.8	-1.1	-5.1	94.8*	-3.5
COc1ccccc1NS(=O)(=O)c1cc([N+](=O)[O-])ccc1NN=Cc1c[nH]c2ccccc12	·	·	11.1	·	·	·
COC(=O)c1scc(C#N)c1NN=C(C#N)S(=O)(=O)c1ccc(Cl)cc1	·	·	4.9	·	·	·
Clc1ccc(OCCn2ccnc2)c2ccccc12	24.4	24.1	2.6	100.6*	-92.3	-0.3
CCOC(=O)c1c(N)sc2c(O)c(Br)ccc12	17.3	-15.2	1.4	53.6	97.7*	-2.7
O=C(Cn1cncn1)NN=Cc1cc([N+](=O)[O-])ccc1O	·	·	13.2	·	·	·
CC(/C=C/c1ccccc1)=NNC(=O)c1cnccn1	·	·	8.9	·	·	·
SMILES	NALP1 yeast inh	NALP3 yeast inh	UCH37 DUB inh	Calb FLC	ALR inh	ATG4B inh
Fc1ccc(NC(=S)N2CCCc3ccccc32)cc1	-0.3	11.5	-1.0	-17.0	88.9*	14.1
Cc1c(C(=O)NC2CC2)oc2ccccc12	·	0.7	0.5	·	-2.4	5.5
O=C(/C=C/c1ccc(O)c(O)c1)NC(=O)c1ccccc1O	11.2	18.2	11.9	-8.7	96.2*	-5.9
COc1ccc(-n2cc(CNCCc3cnc[nH]3)c(-c3cccc(F)c3)n2)cc1	27.2*	16.1	0.4	1.2	0.9	26.0
CCOC(=O)c1c(C)nc2c(c1-c1cc(OC)ccc1OC)C(=O)c1ccccc1-2	24.7	17.3	5.1	15.4	0.3	-6.7
CN(C)c1ccc(C=Nc2ccc(N(C)C)cc2)cc1	2.4	28.1	5.5	12.9	96.8*	-6.1

Bioassay records as filed in PubChem BioAssay.
